Results from ChEMBL document CHEMBL2169774, “Stabilization and structural alteration of the G-quadruplex DNA made from the human telomeric repeat mediated by Tröger's base based novel benzimidazole derivatives” (J Med Chem, 2012).
Active and inactive are the calls of the source. The rule behind the calls is not given here.

What was measured:
[1] = test system: Nucleic Acid; test: Binding affinity to human d[G3(T2AG3)3] G-quadruplex DNA assessed formation of G-quadruplex parallel strands in 100 mM KCl buffer by CD spectroscopy; format: nucleic-acid assay
In short: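 Hum21 (4 μM strand) was heated at 90 °C for 5 min together with ligand (40 μM), then cooled slowly in 100 mM KCl buffer (10 mM Tris-HCl, 0.1 mM EDTA, pH 7.4). CD spectra were recorded to assign parallel or antiparallel topology.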

[2] = test system: Nucleic Acid; test: Induction of topology changes in human d[G3(T2AG3)3] G-quadruplex DNA in 100 uM KCl buffer by EMSA method; format: nucleic-acid assay; conditions: in the assay text read “100 mM KCl” for “100 uM KCl”
In short: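 5′-32P-labelled Hum21 G4DNA (5 μM) was used under two conditions. In one, it was preformed in 100 mM KCl and then given ligand (25 μM). In the other, it was folded with ligand (15–60 μM) by heating at 90 °C for 5 min and slow cooling in 100 mM KCl. Samples were run on native polyacrylamide gel with a dT20 mobility marker.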

[3] = test system: Nucleic Acid; test: Binding affinity to human d[G3(T2AG3)3] G-quadruplex DNA in 100 mM KCl buffer by CD spectroscopy; format: nucleic-acid assay
In short: (§1)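 CD spectral titration of preformed Hum21 G4DNA (4 μM) in 10 mM Tris-HCl, 100 mM KCl, 0.1 mM EDTA, pH 7.4. Ligand was added at 0–160 μM in 20 μM increments. The induced CD band was followed.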

[4] = test system: Nucleic Acid; test: Binding affinity to human d[G3(T2AG3)3] G-quadruplex DNA in LiCl+ Na+ buffer by CD spectroscopy; format: nucleic-acid assay
In short: (§2)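 CD titration of preformed Hum21 G4DNA (4 μM) in 100 mM LiCl, 10 mM sodium cacodylate, 0.1 mM EDTA, pH 7.4. Ligand was added stepwise from 0 to 160 μM in 20 μM steps. Peaks at 250 and 295 nm and the induced CD band were monitored.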

[5] = test system: Nucleic Acid; test: Binding affinity to human d[G3(T2AG3)3] G-quadruplex DNA assessed as change in structure in CD spectral profile in LiCl buffer by CD spectroscopy; format: nucleic-acid assay
In short: (§3)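 Hum21 G4DNA (4 μM strand) was preformed in 10 mM Tris-HCl with 100 mM LiCl and 0.1 mM EDTA, pH 7.4. It was then titrated with ligand and CD spectra were recorded.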

[6] = test system: Nucleic Acid; test: Binding affinity to human d[G3(T2AG3)3] G-quadruplex DNA assessed as change in melting temperature at 20 uM in KCl buffer; format: nucleic-acid assay
In short: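 CD melting of preformed Hum21 G4DNA (2 μM) in 10 mM Tris-HCl, 100 mM KCl, 0.1 mM EDTA, read at 292 nm. Ligand added at r = 10. ΔTm is bound minus free Tm, average of two runs.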

[7] = molecular target: Telomerase reverse transcriptase (Homo sapiens, UniProt O14746); test: Inhibition of telomerase extracted from human A549 cells by TRAP-LIG assay; format: cell-free
Chain of Telomerase reverse transcriptase (O14746 whole entry): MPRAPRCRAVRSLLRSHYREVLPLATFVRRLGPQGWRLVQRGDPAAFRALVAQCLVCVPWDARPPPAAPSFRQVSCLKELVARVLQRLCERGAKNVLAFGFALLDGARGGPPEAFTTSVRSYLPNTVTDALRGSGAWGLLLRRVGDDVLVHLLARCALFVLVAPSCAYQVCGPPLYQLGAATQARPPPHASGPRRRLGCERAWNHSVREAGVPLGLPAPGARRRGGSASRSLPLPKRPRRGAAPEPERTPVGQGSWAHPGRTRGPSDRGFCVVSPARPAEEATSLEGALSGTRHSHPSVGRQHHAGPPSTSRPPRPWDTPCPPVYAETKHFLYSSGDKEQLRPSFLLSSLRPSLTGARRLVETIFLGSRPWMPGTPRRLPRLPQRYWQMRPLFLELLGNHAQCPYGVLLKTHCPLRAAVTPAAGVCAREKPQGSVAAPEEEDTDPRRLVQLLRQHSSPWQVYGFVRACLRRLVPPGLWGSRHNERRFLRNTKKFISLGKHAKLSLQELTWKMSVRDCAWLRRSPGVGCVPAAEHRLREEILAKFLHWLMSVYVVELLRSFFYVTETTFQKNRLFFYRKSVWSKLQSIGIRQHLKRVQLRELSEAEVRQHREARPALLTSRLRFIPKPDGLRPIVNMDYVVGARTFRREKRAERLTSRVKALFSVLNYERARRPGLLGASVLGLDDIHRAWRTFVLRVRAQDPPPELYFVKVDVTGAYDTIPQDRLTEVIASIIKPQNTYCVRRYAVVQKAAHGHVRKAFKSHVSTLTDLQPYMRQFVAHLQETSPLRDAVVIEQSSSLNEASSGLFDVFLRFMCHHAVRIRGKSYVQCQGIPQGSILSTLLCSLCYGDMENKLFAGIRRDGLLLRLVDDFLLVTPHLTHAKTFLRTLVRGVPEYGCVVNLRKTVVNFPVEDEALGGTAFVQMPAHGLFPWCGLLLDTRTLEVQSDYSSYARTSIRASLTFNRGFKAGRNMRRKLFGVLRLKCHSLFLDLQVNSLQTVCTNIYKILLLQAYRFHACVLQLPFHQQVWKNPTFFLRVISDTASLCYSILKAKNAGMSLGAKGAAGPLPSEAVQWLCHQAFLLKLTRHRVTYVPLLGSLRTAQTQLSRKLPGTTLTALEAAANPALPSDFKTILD
In short: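 Three-step TRAP-LIG assay with A549 protein extract (500 ng/sample) and TS primer in TRAP buffer (pH 8.3, 68 mM KCl), ligand at 5–60 μM. Elongation ran at 30 °C for 10 min. Ligand was then removed on a spin column. PCR with ACX primer ran 30 cycles. Products were resolved on 10% PAGE and read by phosphorimager. IC50 is the mean of three experiments.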

[8] = test system: Nucleic Acid; test: Binding affinity to human d[G3(T2AG3)3] G-quadruplex DNA assessed as change in melting temperature at 20 uM in KCl buffer using compound which is heated to 90 degC for 5 mins followed by slow cooling; format: nucleic-acid assay
In short: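 Hum21 (2 μM) was folded in KCl buffer (10 mM Tris-HCl, 100 mM KCl, 0.1 mM EDTA) with ligand present at r = 10, by heating to 90 °C for 5 min and cooling slowly. CD melting was read at 266 nm. ΔTm is taken against free G4DNA, mean of two experiments.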

[9] = test system: HeLa; test: Cytotoxicity in human HeLa cells at 4 uM up to 15 days by […]; format: functional
In short: (§4)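 Long-term proliferation: HeLa, A549 or NIH3T3 cells were seeded at 5.0 × 10⁴/well. They were exposed to 4 μM ligand, or 0.1% DMSO as vehicle, every 5 days. Cells were counted and reseeded at half the population over 15 days, and population versus time was plotted.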

[10] = test system: NIH3T3; test: Cytotoxicity in mouse NIH/3T3 cells incubated for 6 to 48 hrs by MTT assay; format: cell-based
In short: (§5)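 HeLa, A549 or NIH3T3 cells (15.0 × 10³/well) were grown 24 h to 70% confluency. Ligand was applied at various concentrations in 0.2% FBS for 6 or 48 h at 37 °C. Medium was then replaced with DMEM/10% FBS and growth continued 42 h. MTT was added for 4 h and formazan dissolved in DMSO. Absorbance read at 595 nm, in triplicate, viability normalized to untreated cells.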

[11] = test system: Nucleic Acid; test: Binding affinity to human d[G3(T2AG3)3] G-quadruplex DNA in LiCl buffer by CD spectroscopy; format: nucleic-acid assay; in short: as §3
[12] = test system: A549; test: Cytotoxicity in human A549 cells incubated for 6 to 48 hrs by MTT assay; format: functional, cell-based; in short: as §5
[13] = test system: Nucleic Acid; test: Binding affinity to human d[G3(T2AG3)3] G-quadruplex DNA assessed as change in structure in CD spectral profile in LiCl+ Na+ buffer by CD spectroscopy; format: nucleic-acid assay; in short: as §2
[14] = test system: A549; test: Cytotoxicity in human A549 cells at 4 uM up to 15 days […]; format: functional; in short: as §4
[15] = test system: HEK293; test: Cytotoxicity in HEK293 cells incubated for 6 to 48 hrs by MTT assay; format: cell-based; conditions: human
In short: (§6)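 HEK293 and HEK293T cells were seeded at 8.0 × 10³/well and run as in the short-term MTT protocol: treatment in 0.2% FBS, then medium change and 595 nm formazan read-out. Figure data reflect 48 h exposure, six replicates per point.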

[16] = test system: Nucleic Acid; test: Binding affinity to human d[G3(T2AG3)3] G-quadruplex DNA assessed as change in melting temperature at 10 uM in LiCl-Na buffer; format: nucleic-acid assay
In short: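 CD melting of Hum21 G4DNA (4 μM strand) preformed by heating at 90 °C for 5 min then slow cooling over 24 h in 100 mM LiCl, 10 mM sodium cacodylate, 0.1 mM EDTA, pH 7.4. Ligand added at [ligand]/[DNA] r = 5. Melting followed at 295 nm. ΔTm is ligand-bound minus free Tm, average of two runs.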

[17] = test system: Nucleic Acid; test: Binding affinity to human d[G3(T2AG3)3] G-quadruplex DNA by UV-vis titration based assay; format: nucleic-acid assay
In short: (§7)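 UV–vis absorption titration of ligand with preformed Hum21 G4DNA, or with calf thymus duplex DNA. Hypochromicity data were converted to Scatchard plots, and the apparent association constant was obtained by linear fitting.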

[18] = test system: HeLa; test: Cytotoxicity in human HeLa cells incubated for 6 to 48 hrs by MTT assay; format: functional, cell-based; in short: as §5
[19] = test system: HEK-293T; test: Cytotoxicity in transformed HEK293T cells incubated for 6 to 48 hrs by MTT assay; format: functional, cell-based; conditions: Homo sapiens; in short: as §6
[20] = test system: Nucleic Acid; test: Binding affinity to human d[G3(T2AG3)3] G-quadruplex DNA assessed as change in melting temperature at 20 uM in NaCl buffer; format: nucleic-acid assay
In short: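 CD melting at 295 nm of Hum21 G4DNA (2 μM strand) preformed in 10 mM Tris-HCl, 100 mM NaCl, 0.1 mM EDTA. Ligand at r = 10. ΔTm is complexed minus free Tm, mean of two experiments.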

[21] = test system: Nucleic Acid; test: Ratio of Kapp for human d[G3(T2AG3)3] G-quadruplex DNA to Kapp for calf thymus duplex DNA; format: nucleic-acid assay; in short: as §7
[22] = test system: NIH3T3; test: Cytotoxicity in mouse NIH/3T3 cells at 4 uM up to 15 days […]; format: cell-based; conditions: nih3t3, 360 h; in short: as §4
[23] = test system: Nucleic Acid; test: Binding affinity to human d[G3(T2AG3)3] G-quadruplex DNA assessed as change in structure in CD spectral profile in 100 mM KCl buffer by CD spectroscopy; format: nucleic-acid assay; in short: as §1

SMILES | Activity [1] | Activity [2] | Activity [3] | Activity [4] | Activity [5] | ΔTm [6] [°C] | IC50 [7] [µM] | ΔTm [8] [°C] | Activity [9] | Activity [10] | Activity [11] | Activity [12] | Activity [13] | Activity [14] | Activity [15] | ΔTm [16] [°C] | Kapp [17] [×10⁵ /M] | Activity [18] | Activity [19] | ΔTm [20] [°C] | further results
OCCN1CCN(c2ccc3nc(-c4ccc5c(c4)CN4CN5Cc5cc(-c6nc7ccc(N8CCN(CCO)CC8)cc7[nH]6)ccc54)[nH]c3c2)CC1 | Active | Active | Active | Active | inactive | 10 | 14.5 | 17 | Active | Toxic | Active | Active | inactive | Active | Toxic | 9.5 | 4.2 | Active | Active | 11 | Activity ([14]; record 2): 100%; Ratio [21]: 100; Activity [22]: Toxic; Activity [23]: inactive
CN1CCN(c2ccc3nc(-c4ccc5c(c4)CN4CN5Cc5cc(-c6nc7ccc(N8CCN(C)CC8)cc7[nH]6)ccc54)[nH]c3c2)CC1 | Active | inactive | Active | Active | inactive | 8 | 34.7 | 15 | 100% | Toxic | Active | Active | inactive | 100% | Toxic | 9.3 | 1.4 | Active | Active | 9 | Ratio [21]: 100; Activity [22]: Toxic; Activity [23]: inactive
